How the values were obtained:
Hepatitis C virus [1] = test: Antiviral activity against Hepatitis C virus subtype 1a replicons infected in human HuH7 cells assessed as reduction in viral RNA levels by Rt-PCR; format: functional, organism-based, Hepacivirus hominis; settings: Huh-7
[2] = Toxicity against human HuH7 cells incubated for 3 days by CellTiter 96 AQueous One Solution cell proliferation assay; format: cell-based, Huh-7
Hepatitis C virus [3] = test: Antiviral activity against Hepatitis C virus subtype 1b replicons infected in human HuH7 cells assessed as reduction in viral RNA levels by Rt-PCR; format: functional, organism-based, Hepacivirus hominis; settings: genotype 1b, Huh-7
[4] = Selectivity index, ratio of CC50 for human HuH7 cells to EC50 for Hepatitis C virus subtype 1a replicons; format: toxicity, cell-based, Huh-7; settings: read-out: Ratio CC50/EC50
[5] = Selectivity index, ratio of CC50 for human HuH7 cells to EC50 for Hepatitis C virus subtype 1b replicons; format: toxicity, cell-based, Huh-7; settings: read-out: Ratio CC50/EC50
HL-60 = test: Cytotoxicity against human HL60 cells incubated for 3 days by XTT assay; format: functional, cell-based; settings: HL-60, 72 h
In short: (§1)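 Cell viability read by a metabolic XTT tetrazolium method after 3-day incubation of cells with compound. Values are from 2–4 independent experiments.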

[6] = Cytotoxicity against human HeLaS3 cells incubated for 3 days by XTT assay; format: functional, cell-based; settings: HeLa S3, 72 h; in short: as §1
CCRF-CEM = test: Cytotoxicity against human CCRF-CEM cells incubated for 3 days by XTT assay; format: functional, cell-based; settings: 72 h; in short: as §1
HepG2 = test: Cytotoxicity against human HepG2 cells incubated for 3 days by XTT assay; format: functional, cell-based; settings: HepG2, 72 h; in short: as §1
HCT-116 = test: Cytostatic activity against human HCT116 cells incubated for 3 days by SRB assay; format: functional; settings: HCT-116, 72 h
NCI-H23 = test: Cytostatic activity against human NCI-H23 cells incubated for 3 days by SRB assay; format: functional; settings: NCI-H23, 72 h
[7] = Cytostatic activity against human Hs578 cells incubated for 3 days by SRB assay; format: functional; settings: Hs578, 72 h
DU-145 = test: Cytostatic activity against human DU145 cells incubated for 3 days by SRB assay; format: functional; settings: DU-145, 72 h

SMILES	EC50 (Hepatitis C virus [1])	CC50 at 72 h [2]	EC50 (Hepatitis C virus [3])	selectivity ratio [4]	selectivity ratio [5]	IC50 (HL-60)	IC50 [6]	IC50 (CCRF-CEM)	IC50 (HepG2)	GI50 (HCT-116)	GI50 (NCI-H23)	GI50 [7]	GI50 (DU-145)
C[C@@]1(O)[C@H](O)[C@@H](CO)O[C@H]1n1cc(-c2ccccc2)c2c(N)ncnc21	35.4 µM	> 44 µM	27.1 µM	< 10	< 10								
Nc1ncnc2c1c(-c1ccoc1)cn2[C@@H]1O[C@H](CO)[C@@H](O)[C@@H]1O	25.2 µM	> 44 µM	22.5 µM	< 10	< 10	> 10 µM	8.36 µM	4.67 µM	6.1 µM				
C[C@@]1(O)[C@H](O)[C@@H](CO)O[C@H]1n1cc(I)c2c(N)ncnc21	0.37 µM	19.8 µM	0.38 µM	65	65	> 10 µM	7.5 µM	4.38 µM		6.65 µM	0.79 µM	4.39 µM	3.38 µM
COc1ccc(-c2cn([C@@H]3O[C@H](CO)[C@@H](O)[C@@]3(C)O)c3ncnc(N)c23)cc1	12 µM	> 44 µM	9.44 µM	< 10	< 10								
C[C@@]1(O)[C@H](O)[C@@H](CO)O[C@H]1n1cc(-c2cccc3ccccc23)c2c(N)ncnc21	24.7 µM	> 44 µM	24.1 µM	< 10	< 10								
C[C@@]1(O)[C@H](O)[C@@H](CO)O[C@H]1n1cc(-c2ccc3ccccc3c2)c2c(N)ncnc21	4.91 µM	20.1 µM	5.31 µM	< 10	< 10	> 10 µM	> 10 µM	3.95 µM					
C[C@@]1(O)[C@H](O)[C@@H](CO)O[C@H]1n1cc(-c2ccco2)c2c(N)ncnc21		49.6 µM	8.96 µM	< 10	< 10					> 10 µM	6.08 µM	9.05 µM	8.89 µM
C[C@@]1(O)[C@H](O)[C@@H](CO)O[C@H]1n1cc(-c2cccs2)c2c(N)ncnc21		48.1 µM	14.2 µM	< 10	< 10								
C[C@@]1(O)[C@H](O)[C@@H](CO)O[C@H]1n1cc(-c2ccoc2)c2c(N)ncnc21	18.3 µM	> 44 µM	12.3 µM	< 10	< 10								
C[C@@]1(O)[C@H](O)[C@@H](CO)O[C@H]1n1cc(-c2ccsc2)c2c(N)ncnc21	36.3 µM	> 44 µM	15.5 µM	< 10	< 10								
C[C@@]1(O)[C@H](O)[C@@H](CO)O[C@H]1n1cc(-c2cc3ccccc3o2)c2c(N)ncnc21	6.15 µM	29.4 µM	6.13 µM	< 10	< 10	> 10 µM	> 10 µM	7.81 µM					
Nc1ncnc2c1c(-c1ccccc1)cn2[C@@H]1O[C@H](CO)[C@@H](O)[C@@H]1F	26.4 µM	> 44 µM	43.5 µM	< 10	< 10								
Nc1ncnc2c1c(-c1ccco1)cn2[C@@H]1O[C@H](CO)[C@@H](O)[C@@H]1F	15.7 µM	> 44 µM	12.1 µM	< 10	< 10					> 10 µM	> 10 µM	8.49 µM	8.52 µM
Nc1ncnc2c1c(-c1cccs1)cn2[C@@H]1O[C@H](CO)[C@@H](O)[C@@H]1F	2.8 µM	42.9 µM	4.07 µM	< 10	< 10	> 10 µM	5.6 µM	7.5 µM	> 10 µM				
Nc1ncnc2c1c(-c1ccoc1)cn2[C@@H]1O[C@H](CO)[C@@H](O)[C@@H]1F	37 µM	> 44 µM	17 µM	< 10	< 10								
Nc1ncnc2c1c(-c1ccsc1)cn2[C@@H]1O[C@H](CO)[C@@H](O)[C@@H]1F	10.9 µM	24.4 µM	10.8 µM	< 10	< 10								
Nc1ncnc2c1c(-c1cn[nH]c1)cn2[C@@H]1O[C@H](CO)[C@@H](O)[C@@H]1F	22.4 µM	> 44 µM	8.45 µM	< 10	< 10	> 10 µM	> 10 µM	9.07 µM					
C#Cc1cn([C@@H]2O[C@H](CO)[C@@H](O)[C@@H]2F)c2ncnc(N)c12	0.36 µM	2.68 µM	0.36 µM	< 10	< 10	0.2 µM	0.22 µM	0.18 µM		0.108 µM	0.048 µM	0.065 µM	0.002 µM
Nc1ncnc2c1c(-c1cnn[nH]1)cn2[C@@H]1O[C@H](CO)[C@@H](O)[C@@H]1F	1.83 µM	10.9 µM	0.92 µM	< 10	< 10	> 10 µM	6.66 µM	3.45 µM		7.64 µM	5.36 µM	1.82 µM	9.41 µM
Nc1ncnc2c1c(I)cn2[C@@H]1O[C@H](CO)[C@@H](O)[C@@H]1O	1.39 µM	9.97 µM	1.39 µM	< 10	< 10	6.44 µM	3.19 µM	7.02 µM	6.12 µM				
Nc1ncnc2c1c(-c1ccccc1)cn2[C@@H]1O[C@H](CO)[C@@H](O)[C@@H]1O	> 44 µM	> 44 µM	> 44 µM	< 10	< 10								
Nc1ncnc2c1c(-c1ccco1)cn2[C@@H]1O[C@H](CO)[C@@H](O)[C@@H]1O	3.41 µM	> 44 µM	3.02 µM	< 10	< 10	> 10 µM	7.62 µM	6.64 µM	6.62 µM				
Nc1ncnc2c1c(-c1cccs1)cn2[C@@H]1O[C@H](CO)[C@@H](O)[C@@H]1O	35.3 µM	> 44 µM	20.6 µM	< 10	< 10	13.5 µM	5.38 µM	4.25 µM	12.2 µM				
Nc1ncnc2c1c(-c1ccsc1)cn2[C@@H]1O[C@H](CO)[C@@H](O)[C@@H]1O	37.8 µM	> 44 µM	34 µM	< 10	< 10	13 µM	7.03 µM	3.1 µM	> 15 µM				
C#Cc1cn([C@@H]2O[C@H](CO)[C@@H](O)[C@@H]2O)c2ncnc(N)c12	1.54 µM	17.4 µM	1.75 µM	< 10	< 10	> 10 µM	3.77 µM	> 10 µM	9.86 µM				
Nc1ncnc2c1c(-c1ccco1)cn2[C@H]1C[C@H](O)[C@@H](CO)O1	11.1 µM	> 44 µM	4.16 µM	< 10	< 10								
Nc1ncnc2c1c(-c1cccs1)cn2[C@H]1C[C@H](O)[C@@H](CO)O1	7.58 µM	> 44 µM	5.16 µM	< 10	< 10								
Nc1ncnc2c1c(-c1ccoc1)cn2[C@H]1C[C@H](O)[C@@H](CO)O1	24 µM	> 44 µM	5.26 µM	< 10	< 10								
Nc1ncnc2c1c(-c1ccsc1)cn2[C@H]1C[C@H](O)[C@@H](CO)O1	11.4 µM	> 44 µM	5.91 µM	< 10	< 10								
